Source: ChEMBL document CHEMBL3526055, “Human metabolism of lapatinib, a dual kinase inhibitor: implications for hepatotoxicity” (Drug Metab Dispos, 2012)

What was measured:
Assay type in all cases: ADME, organism-based
[1] = Drug level in healthy human feces treated with [14C]lapatinib at 250 mg, po administered as single dose by LC-MS/MS method; details: in vivo
Plasma [2] = experiment: Drug level in healthy human plasma treated with [14C]lapatinib at 250 mg, po administered as single dose by LC-MS/MS method; details: in vivo
In short: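 Healthy volunteers (n=6) received a single 250 mg oral aqueous suspension of unlabeled plus [14C]-drug (89.1 μCi), fasted 10 h predose to ~4 h postdose. Samples were collected for 168 h. Plasma was extracted from 25 µl by protein precipitation with an isotope-labeled internal standard and quantified by validated LC/MS/MS over 5 to 5000 ng/ml. Medians were reported.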

Plasma [3] = experiment: Drug metabolism in healthy human plasma assessed as 2-chloro-4-(6-(5-((2-(methylsulfonyl)ethylamino)methyl)furan-2-yl)quinazolin-4-ylamino)phenol formation at 250 mg, po administered as single dose by LC-MS/MS method; details: in vivo
In short: (§1)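 Pooled plasma from subjects given a single 250 mg oral [14C] suspension was extracted (>90% recovery) and run on a C18 HPLC column at 45 °C. Positive-ion ESI single-quadrupole LC/MS used full scan m/z 100 to 900, with UV at 277 nm. Faeces were extracted with ethanol:acetonitrile:sample (3:3:1) for radio-HPLC profiling with off-line LSC fractions and nanoelectrospray MS.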

Plasma [4] = experiment: Drug metabolism in healthy human plasma assessed as (E)-5-(4-(3-chloro-4-(3-fluorobenzyloxy)phenylamino)quinazolin-6-yl)furan-2-carbaldehyde oxime formation at 250 mg, po administered as single dose by LC-MS/MS method; details: in vivo; in short: as §1
[5] = Drug metabolism in healthy human feces assessed as 6-(5-(aminomethyl)furan-2-yl)-N-(3-chloro-4-(3-fluorobenzyloxy)phenyl)quinazolin-4-amine formation at 250 mg, po administered as single dose by LC-MS/MS method; details: in vivo; in short: as §1
[6] = Drug recovery in healthy male human urine at 250 mg, po administered as single dose; details: read-out: Drug recovery
In short: (§2)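 Six healthy subjects (3 male, 3 female) received a single 250 mg oral [14C] suspension. Urine was collected in intervals and faeces were collected up to 168 h postdose. Faeces were homogenized as a water slurry and triplicate ~0.2 g aliquots combusted. Urine and plasma were counted directly by LSC with quench and background correction. Results are reported as median % of dose.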

[7] = Drug recovery in healthy human urine at 250 mg, po administered as single dose after 0 to 24 hrs; details: read-out: Drug recovery; in short: as §2
Plasma [8] = experiment: Drug metabolism in healthy human plasma assessed as (Z)-5-(4-(3-chloro-4-(3-fluorobenzyloxy)phenylamino)quinazolin-6-yl)furan-2-carbaldehyde oxime formation at 250 mg, po administered as single dose by LC-MS/MS method; details: in vivo; in short: as §1
[9] = Drug recovery in healthy human urine at 250 mg, po administered as single dose; details: read-out: Drug recovery; in short: as §2
Plasma [10] = experiment: Drug metabolism in healthy human plasma assessed as 5-(4-(3-chloro-4-(3-fluorobenzyloxy)phenylamino)quinazolin-6-yl)furan-2-carboxylic acid formation at 250 mg, po administered as single dose by LC-MS/MS method; details: in vivo; in short: as §1
Plasma [11] = experiment: Drug recovery in healthy human plasma at 250 mg, po administered as single dose; details: in vivo
[12] = Total drug recovery in healthy male human at 250 mg, po administered as single dose; details: in vivo, read-out: Drug recovery; in short: as §2
Plasma [13] = experiment: Drug metabolism in healthy human plasma assessed as 5-(4-(3-chloro-4-(3-fluorobenzyloxy)phenylamino)quinazolin-6-yl)furan-2-carbaldehyde formation at 250 mg, po administered as single dose by LC-MS/MS method; details: in vivo; in short: as §1
[14] = Drug recovery in healthy human feces at 250 mg, po administered as single dose after 0 to 24 hrs; details: read-out: Drug recovery; in short: as §2
[15] = Drug recovery in healthy female human feces at 250 mg, po administered as single dose; details: read-out: Drug recovery; in short: as §2
[16] = Drug level in healthy human feces at 250 mg, po administered as single dose by LC-MS/MS method; details: read-out: Drug uptake
[17] = Drug recovery in healthy female human urine at 250 mg, po administered as single dose; details: read-out: Drug recovery; in short: as §2
[18] = Drug recovery in healthy human feces at 250 mg, po administered as single dose after 0 to 96 hrs; details: read-out: Drug recovery; in short: as §2
[19] = Drug recovery in healthy human urine at 250 mg, po administered as single dose after 0 to 72 hrs; details: read-out: Drug recovery; in short: as §2
Plasma [20] = experiment: Drug metabolism in healthy human plasma assessed as N-(3-chloro-4-(3-fluorobenzyloxy)phenyl)-6-(5-((hydroxy(2-(methylsulfonyl)ethyl)amino)methyl)furan-2-yl)quinazolin-4-amine formation at 250 mg, po administered as single dose by LC-MS/MS method; details: in vivo; in short: as §1
[21] = Drug recovery in healthy human urine at 250 mg, po administered as single dose after 0 to 144 hrs; details: read-out: Drug recovery; in short: as §2
[22] = Total drug recovery in healthy human at 250 mg, po administered as single dose; details: in vivo, read-out: Drug recovery; in short: as §2
Plasma [23] = experiment: Drug metabolism in healthy human plasma assessed as N-((5-(4-(3-chloro-4-(3-fluorobenzyloxy)phenylamino)quinazolin-6-yl)furan-2-yl)methylene)-2-(methylsulfonyl)ethanamine oxide formation at 250 mg, po administered as single dose by LC-MS/MS method; details: in vivo; in short: as §1
[24] = Drug recovery in healthy human urine at 250 mg, po administered as single dose after 0 to 120 hrs; details: read-out: Drug recovery; in short: as §2
Plasma [25] = experiment: Drug metabolism in healthy human plasma assessed as 4-(3-chloro-4-hydroxyphenylamino)-6-(5-((2-(methylsulfonyl)ethylamino)methyl)furan-2-yl)quinazolin-2-ol formation at 250 mg, po administered as single dose by LC-MS/MS method; details: in vivo; in short: as §1
[26] = Drug recovery in healthy human urine at 250 mg, po administered as single dose after 0 to 96 hrs; details: read-out: Drug recovery; in short: as §2
[27] = Drug recovery in healthy human feces at 250 mg, po administered as single dose after 0 to 144 hrs; details: read-out: Drug recovery; in short: as §2
[28] = Drug recovery in healthy male human feces at 250 mg, po administered as single dose; details: read-out: Drug recovery; in short: as §2
[29] = Total drug recovery in healthy female human at 250 mg, po administered as single dose; details: in vivo, read-out: Drug recovery; in short: as §2
Homo sapiens = experiment: Total drug recovery in healthy human at 250 mg, po administered as single dose after 0 to 168 hrs; details: in vivo; in short: as §2
[30] = Drug recovery in healthy human feces at 250 mg, po administered as single dose after 0 to 48 hrs; details: read-out: Drug recovery; in short: as §2
[31] = Drug recovery in healthy human urine at 250 mg, po administered as single dose after 0 to 48 hrs; details: read-out: Drug recovery; in short: as §2
[32] = Drug recovery in healthy human feces at 250 mg, po administered as single dose after 0 to 120 hrs; details: read-out: Drug recovery; in short: as §2
[33] = Drug recovery in healthy human urine at 250 mg, po administered as single dose after 0 to 168 hrs; details: read-out: Drug recovery; in short: as §2
[34] = Drug recovery in healthy human feces at 250 mg, po administered as single dose after 0 to 168 hrs; details: read-out: Drug recovery; in short: as §2
Plasma [35] = experiment: Drug metabolism in healthy human plasma assessed as 1-(5-(4-(3-chloro-4-(3-fluorobenzyloxy)phenylamino)quinazolin-6-yl)furan-2-yl)-N-(2-(methylsulfonyl)ethylidene)methanamine oxide formation at 250 mg, po administered as single dose by LC-MS/MS method; details: in vivo; in short: as §1
[36] = Drug recovery in healthy human feces at 250 mg, po administered as single dose after 0 to 72 hrs; details: read-out: Drug recovery; in short: as §2

## NCc1ccc(-c2ccc3ncnc(Nc4ccc(OCc5cccc(F)c5)c(Cl)c4)c3c2)o1
[1]
  Drug metabolism: metabolite_detected

## O/N=C/c1ccc(-c2ccc3ncnc(Nc4ccc(OCc5cccc(F)c5)c(Cl)c4)c3c2)o1
Plasma [2]
  Drug metabolism: metabolite_detected

## CS(=O)(=O)CCN(O)Cc1ccc(-c2ccc3ncnc(Nc4ccc(OCc5cccc(F)c5)c(Cl)c4)c3c2)o1
Plasma [2]
  Drug metabolism: metabolite_detected

## O=Cc1ccc(-c2ccc3ncnc(Nc4ccc(OCc5cccc(F)c5)c(Cl)c4)c3c2)o1
Plasma [2]
  Drug metabolism: metabolite_detected

## CS(=O)(=O)CC/[N+]([O-])=C/c1ccc(-c2ccc3ncnc(Nc4ccc(OCc5cccc(F)c5)c(Cl)c4)c3c2)o1
Plasma [2]
  Drug metabolism: metabolite_detected

## CS(=O)(=O)CCNCc1ccc(-c2ccc3ncnc(Nc4ccc(O)c(Cl)c4)c3c2)o1
[1]
  Drug uptake: 3.9%

## CS(=O)(=O)CC[n+]1cc([O-])ccc1-c1ccc2ncnc(Nc3ccc(OCc4cccc(F)c4)c(Cl)c3)c2c1
[1]
  Drug metabolism: metabolite_detected

## O/N=C\c1ccc(-c2ccc3ncnc(Nc4ccc(OCc5cccc(F)c5)c(Cl)c4)c3c2)o1
Plasma [2]
  Drug metabolism: metabolite_detected

## CS(=O)(=O)C/C=[N+](/[O-])Cc1ccc(-c2ccc3ncnc(Nc4ccc(OCc5cccc(F)c5)c(Cl)c4)c3c2)o1
Plasma [2]
  Drug metabolism: metabolite_detected

## CS(=O)(=O)CCNCc1ccc(-c2ccc3nc(O)nc(Nc4ccc(O)c(Cl)c4)c3c2)o1
[1]
  Drug uptake: 3.3%

## Oc1ccc(-c2ccc3ncnc(Nc4ccc(OCc5cccc(F)c5)c(Cl)c4)c3c2)nc1
[1]
  Drug uptake: 6.3%

## O=C(O)c1ccc(-c2ccc3ncnc(Nc4ccc(OCc5cccc(F)c5)c(Cl)c4)c3c2)o1
Plasma [2]
  Drug metabolism: metabolite_detected
[1]
  Drug uptake: 14%

## CS(=O)(=O)CCNCc1ccc(-c2ccc3ncn[14c](Nc4ccc(OCc5cccc(F)c5)c(Cl)c4)c3c2)o1.Cc1ccc(S(=O)(=O)O)cc1.O
Plasma [3]
  Drug metabolism: metabolite_not_detected
Plasma [4]
  Drug metabolism: metabolite_detected
[5]
  Drug metabolism: metabolite_detected
[6]
  dose excreted: 1%
[7]
  dose excreted: 1.01%
Plasma [8]
  Drug metabolism: metabolite_detected
[9]
  dose excreted: 1.15%
Plasma [10]
  Drug metabolism: metabolite_detected
Plasma [11]
  Drug recovery: > 90%
[12]
  dose excreted: 94.6%
Plasma [13]
  Drug metabolism: metabolite_detected
[14]
  dose excreted: 10.5%
[15]
  dose excreted: 89.9%
[16]
  dose excreted: 27%
[17]
  dose excreted: 1.3%
[18]
  dose excreted: 78.4%
[19]
  dose excreted: 1.16%
Plasma [20]
  Drug metabolism: metabolite_detected
[21]
  dose excreted: 1.16%
[22]
  dose excreted: 93%
Plasma [23]
  Drug metabolism: metabolite_detected
[24]
  dose excreted: 1.16%
Plasma [25]
  Drug metabolism: metabolite_not_detected
[26]
  dose excreted: 1.16%
[27]
  dose excreted: 91.4%
[28]
  dose excreted: 93.6%
[29]
  dose excreted: 91.5%
Homo sapiens
  Drug recovery: 93.1%
[30]
  dose excreted: 45.3%
[31]
  dose excreted: 1.16%
[32]
  dose excreted: 90.8%
[33]
  dose excreted: 1.16%
[34]
  dose excreted: 91.8%
Plasma [35]
  Drug metabolism: metabolite_detected
[36]
  dose excreted: 74.9%
